# Measurements reported in ChEMBL document CHEMBL4393703, “Organoseleno cytostatic derivatives: Autophagic cell death with AMPK and JNK activation” (Eur J Med Chem, 2019).
# Key:
# MOLT-4 = experiment: Antiproliferative activity against human MOLT4 cells assessed as reduction in cell growth at 10 uM incubated for 48 hrs by MTT assay; type: functional; design: scale not given: the % may be the effect or the level left
# Method in brief: (§1)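 Two-concentration MTT screen (10 and 100 µM; the 10 µM readings are the values here) run before full dose-response profiling. Cells seeded at 8,000–40,000 per well depending on cell size and left overnight, then exposed to compound for 48 h. MTT (2 mg/mL stock) added for 4 h, formazan dissolved in DMSO, absorbance read at 550 nm. Growth given as percent of untreated controls, averaged.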
# MCF7 = experiment: Antiproliferative activity against human MCF7 cells assessed as reduction in cell growth at 10 uM incubated for 48 hrs by MTT assay; type: functional; design: scale not given: the % may be the effect or the level left; method in brief: as §1
# [1] = Cytotoxicity against human 184B5 cells assessed as reduction in cell growth at 10 uM incubated for 48 hrs by MTT assay; type: cell-based; details: read-out: Activity; method in brief: as §1
# CCRF-CEM = experiment: Antiproliferative activity against human CCRF-CEM cells assessed as reduction in cell growth at 10 uM incubated for 48 hrs by MTT assay; type: functional; design: scale not given: the % may be the effect or the level left; method in brief: as §1
# HT-29 = experiment: Antiproliferative activity against human HT-29 cells assessed as reduction in cell growth at 10 uM incubated for 48 hrs by MTT assay; type: functional; design: scale not given: the % may be the effect or the level left; method in brief: as §1
# K562 = experiment: Antiproliferative activity against human K562 cells assessed as reduction in cell growth at 10 uM incubated for 48 hrs by MTT assay; type: functional; design: scale not given: the % may be the effect or the level left; method in brief: as §1
# PC-3 = experiment: Antiproliferative activity against human PC3 cells assessed as reduction in cell growth at 10 uM incubated for 48 hrs by MTT assay; type: functional; design: scale not given: the % may be the effect or the level left; method in brief: as §1
# [2] = Cytotoxicity against human BEAS2B cells assessed as reduction in cell growth at 10 uM incubated for 48 hrs by MTT assay; type: cell-based; details: BEAS-2B cells, read-out: Activity; method in brief: as §1
# [3] = Antiproliferative activity against human HTB-54 cells assessed as reduction in cell growth at 10 uM incubated for 48 hrs by MTT assay; type: functional; design: scale not given: the % may be the effect or the level left; method in brief: as §1
Structure (SMILES),Activity (MOLT-4) [%],Activity (MCF7) [%],"inhibition at 48 h, 10 µM [1] [%]",Activity (CCRF-CEM) [%],Activity (HT-29) [%],Activity (K562) [%],Activity (PC-3) [%],"inhibition at 48 h, 10 µM [2] [%]",Activity [3] [%]
N#C[Se]c1ccc(NC(=O)COCC(=O)O)cc1,101.67,54.04,96.7,89.38,90.48,90.71,22.89,81.1,98.4
O=C(O)CCC(=O)Nc1ccc([Se][Se]c2ccc(NC(=O)CCC(=O)O)cc2)cc1,83.23,69.66,80.2,80.57,91.61,105.24,70.9,76.6,88.05
O=C(O)/C=C\C(=O)Nc1ccc([Se][Se]c2ccc(NC(=O)/C=C\C(=O)O)cc2)cc1,105.28,94.07,98.3,119.77,98.04,97.45,80.03,86.1,79.95
O=C1COCC(=O)N1c1ccc([Se][Se]c2ccc(N3C(=O)COCC3=O)cc2)cc1,108.78,111.5,112,81.46,122.24,104.46,94.53,84.2,104.55
O=C(O)COCC(=O)Nc1ccc([Se][Se]c2ccc(NC(=O)COCC(=O)O)cc2)cc1,100.26,58.4,72.1,67.11,71.63,120.32,36.49,56.8,59.62
N#C[Se]c1ccc(NC(=O)C2CCCCC2C(=O)O)cc1 (stereo not given),94.82,52.91,114,103.77,68.62,121.06,103.04,96.1,112.43
O=C(O)C1CCCCC1C(=O)Nc1ccc([Se][Se]c2ccc(NC(=O)C3CCCCC3C(=O)O)cc2)cc1 (stereo not given),101.94,74.45,55,-33.59,99.45,111.58,116.42,91,95.11
N#C[Se]c1ccc(NC(=O)c2ccccc2-c2ccccc2C(=O)O)cc1,113.27,92.09,116,100.75,103.42,100.79,103.12,89.3,106.35
O=C(O)c1ccccc1C(=O)Nc1ccc([Se][Se]c2ccc(NC(=O)c3ccccc3C(=O)O)cc2)cc1,96.04,107.45,93.4,84.92,98.98,95.27,98.48,63.7,100.9
N#C[Se]c1ccc(NC(=O)CCC(=O)O)cc1,91.48,66.51,84.7,48.62,81.87,94.9,56.3,67.7,59.11
